Test results reported in paper PMC4390068 (Medicinal chemistry research : an international journal for …, 2014).
“Also recorded” adds a separate entry of the source. Like-named read-outs stand apart in the source and are kept apart here. Values belong to the compound of their own block, whether it stands above or below them.

Columns and labels:
[1] = test system: iNOS protein expression in LPS-activated BV-2 microglial cells; test: Inducible NOS protein expression by immunohistochemistry; type: cell-based, murine; details: LPS-activated BV-2 cells; 4.4 and 8.9 µM chalcone (1)
In short: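 LPS (E. coli O111:B4, 1 µg/ml, 24 h) activated BV-2 cells at 0.5 × 10^6 cells/ml in phenol-red-free DMEM with 5 % FBS and 3 mM L-glutamine. Test compound came from DMSO stock diluted in HBSS + 5 mM HEPES pH 7.4, with final DMSO <0.5 %. Cells were fixed (4 % paraformaldehyde), permeabilised (0.1 % Triton X-100/PBS) and given rabbit N-terminal anti-iNOS, then Alexa Fluor 488 anti-rabbit (each 2 h, 37 °C), with propidium iodide counterstain and confocal imaging. Dexamethasone 1 µM served as comparator.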

[2] = test system: LPS-activated BV-2 microglial cells; test: NO; type: cell-based, murine; details: for IC50: read-out: LPS-NO2 IC50
[3] = Cell viability by resazurin; type: cell-based; details: mouse
[4] = test system: LPS-stimulated BV-2 microglia cells; test: Inflammatory cytokines Multi-Analyte ELISArray MEM-004A; type: cell-based, murine; details: LPS-activated BV-2 cells, 24 h supernatant
In short: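 BV-2 cells were activated with E. coli O111:B4 LPS (1 µg/ml) plus test compound (final DMSO <0.5 %). Supernatants taken at 24 h were stored at −20 °C, then incubated with capture antibodies and mixed antigen standards (2 h, RT), biotinylated detection antibodies (1 h, RT), avidin–HRP (30 min) and development reagent. Absorbance was read at 450 nm, corrected at 570 nm. Results are % of LPS controls, mean ± STD, n = 2, Student's t test.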

Compound: COc1cc(/C=C/C(=O)c2ccc(OC)c(OC)c2O)cc(OC)c1OC [Compound 1, 2′-hydroxy-3,4,5,3′,4′-pentamethoxychalcone]
iNOS protein expression [1]: reducing iNOS protein expression; also recorded: reduction of iNOS protein
NO inhibition / anti-inflammatory effect (in words) ([2]; BV-2 cells, LPS 1 µg/ml): complete inhibition of NO
CC50 ([3]; BV-2 microglial cells): 18.3 µM
IL-1α production and release [4]: attenuated
IL-6 production and release [4]: attenuated
IL-10 production and release [4]: attenuated

IC50 ([2]; BV-2 cells, LPS 1 µg/ml, 24 h, regression of min. 5 concentrations below 40 µM, n = 4): 2.2 µM
Compound: COc1cc(/C=C/C(=O)c2ccccc2O)cc(OC)c1OC [Compound 2, 2′-hydroxy-3,4,5-trimethoxychalcone]

Compound: C[C@@H]1C[C@H]2[C@@H]3CCC4=CC(=O)C=C[C@]4(C)[C@@]3(F)[C@@H](O)C[C@]2(C)[C@@]1(O)C(=O)CO [Dexamethasone, reference compound]
CC50 [3]: > 50 µM

IC50 ([2]; Mus musculus, BV-2, 24 h): 3.1 µM
Compound: CC(=N)NCCCC[C@H](N)C(=O)O [L-NIL, L-N6-(1-iminoethyl)lysine, reference compound]
